# In ChEMBL document CHEMBL5724801, “EUbOPEN Chemogenomics Library - Multiplex” (2024):
# Values joined by “and” are separate entries in the source; they are usually repeats but may differ in a detail not shown here. Identical values can stand only once.
# System: HEK-293T
# Assay: Multiplex assay against HEK293T
# Format: toxicity, cell-based
# Conditions: human, 12 h, 1 µM, compound concentration 1 uM
# Method in brief: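 On a CQ1 microscope at 37°C and 5% CO2, live cells were imaged after compound addition. They had been stained at seeding with Hoechst33342, BioTracker Green Microtubule Cytoskeleton Dye, MitoTracker Red and Annexin V Alexa Fluor 680. CellPathfinder machine-learning gating assigned cells to Hoechst high-intensity objects or normal cells, normal cells to healthy, pyknosed or fragmented nuclei, and pyknosed cells to mitotic or apoptotic. Tubulin, mitochondrial-mass and membrane-permeability phenotypes are per cents of healthy-nucleus cells.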
Compound,Population Apoptotic (%),Population Fragmented Nuclei (%),Population Healthy Nuclei (%),Population Hoechst High Intensity Objects (%),Population Membrane Permeable-Phenotype (%),Population Mitochondria Different-Phenotype (%),Population Mitotic Cells (%),Population Normal (%),Population Pyknosed Nuclei (%),Total Cell Count
CN1CC[C@@]23CCCC[C@@H]2[C@@H]1Cc1ccc(O)cc13.O=C(O)C(O)C(O)C(=O)O,5.07% and 6.25%,0% and 2.38%,61.34% and 21.43%,0.28% and 0.59%,0,31.51% and 13.89%,94.93% and 93.75%,99.72% and 99.41%,38.66% and 76.19%,358 and 169
CCn1c(-c2nonc2N)nc2c(C#CC(C)(C)O)ncc(OCC3CCCNC3)c21 (centres undefined),10.29% and 11.11%,2.35% and 5.52%,,0.29% and 0%,0,31.65% and 45.45%,89.71% and 88.89%,99.71% and 100%,51.32% and 86.9%,342 and 145

# Same assay, conditions: human, 12 h, 10 µM, compound concentration 10 uM
Compound,Population Apoptotic (%),Population Fragmented Nuclei (%),Population Healthy Nuclei (%),Population Hoechst High Intensity Objects (%),Population Membrane Permeable-Phenotype (%),Population Mitochondria Different-Phenotype (%),Population Mitotic Cells (%),Population Normal (%),Population Pyknosed Nuclei (%),Total Cell Count
CN1CC[C@@]23CCCC[C@@H]2[C@@H]1Cc1ccc(O)cc13.O=C(O)C(O)C(O)C(=O)O,7.34% and 9.57%,0.33% and 1.28%,63.93% and 25%,0%,0% and 2.56%,30.77%,92.66% and 90.43%,100%,35.74% and 73.72%,305 and 156
CCn1c(-c2nonc2N)nc2c(C#CC(C)(C)O)ncc(OCC3CCCNC3)c21 (centres undefined),15.66% and 20.38%,0.98% and 2.91%,,1.92% and 0%,0%,33.96% and 20%,84.34% and 79.62%,98.08% and 100%,64.5% and 91.28%,313 and 172

# Same assay, conditions: human, 12 h, 10 µM, compound concentration 10 uM
row,Compound,Population Tubulin-Different-Phenotype (%)
1,CCn1c(-c2nonc2N)nc2c(C#CC(C)(C)O)ncc(OCC3CCCNC3)c21 (centres undefined),48.11% and 40%

# Same assay, conditions: human, 24 h, 1 µM, compound concentration 1 uM
Compound,Population Apoptotic (%),Population Fragmented Nuclei (%),Population Healthy Nuclei (%),Population Hoechst High Intensity Objects (%),Population Membrane Permeable-Phenotype (%),Population Mitochondria Different-Phenotype (%),Population Mitotic Cells (%),Population Normal (%),Population Tubulin-Different-Phenotype (%),Population Pyknosed Nuclei (%)
CN1CC[C@@]23CCCC[C@@H]2[C@@H]1Cc1ccc(O)cc13.O=C(O)C(O)C(O)C(=O)O,13.27% and 11.22%,1.37% and 2.04%,83.74% and 47.96%,0.15% and 0.51%,1.27% and 3.19%,9.98% and 11.7%,86.73% and 88.78%,99.85% and 99.49%,6.17% and 3.19%,
CCn1c(-c2nonc2N)nc2c(C#CC(C)(C)O)ncc(OCC3CCCNC3)c21 (centres undefined),27.07% and 20.59%,1.2% and 4.2%,58.73% and 24.48%,0.3% and 0%,1.54% and 0%,34.87% and 20%,72.93% and 79.41%,99.7% and 100%,,40.06% and 71.33%

# Same assay, conditions: human, 24 h, 1 µM, compound concentration 1 uM
row,Compound,Total Cell Count
1,CCn1c(-c2nonc2N)nc2c(C#CC(C)(C)O)ncc(OCC3CCCNC3)c21 (centres undefined),333 and 143

# Same assay, conditions: human, 24 h, 10 µM, compound concentration 10 uM
Compound,Population Apoptotic (%),Population Fragmented Nuclei (%),Population Healthy Nuclei (%),Population Hoechst High Intensity Objects (%),Population Membrane Permeable-Phenotype (%),Population Mitochondria Different-Phenotype (%),Population Mitotic Cells (%),Population Normal (%),Population Pyknosed Nuclei (%),Population Tubulin-Different-Phenotype (%)
CN1CC[C@@]23CCCC[C@@H]2[C@@H]1Cc1ccc(O)cc13.O=C(O)C(O)C(O)C(=O)O,10.81% and 11.46%,0.62% and 0.67%,76.45% and 35.33%,0%,0.54% and 0%,20.54% and 11.32%,89.19% and 88.54%,100%,22.93% and 64%,12.16% and 9.43%
CCn1c(-c2nonc2N)nc2c(C#CC(C)(C)O)ncc(OCC3CCCNC3)c21 (centres undefined),43.87% and 34.93%,1.02% and 3.07%,,1.01% and 0%,0%,55.56% and 50%,56.13% and 65.07%,98.99% and 100%,52.9% and 89.57%,82.22% and 41.67%

# Same assay, conditions: human, 24 h, 10 µM, compound concentration 10 uM
row,Compound,Total Cell Count
1,CCn1c(-c2nonc2N)nc2c(C#CC(C)(C)O)ncc(OCC3CCCNC3)c21 (centres undefined),296 and 163

# Same assay, conditions: human, 48 h, 1 µM, compound concentration 1 uM
Compound,Population Fragmented Nuclei (%),Population Healthy Nuclei (%),Population Hoechst High Intensity Objects (%),Population Membrane Permeable-Phenotype (%),Population Mitochondria Different-Phenotype (%),Population Mitotic Cells (%),Population Normal (%),Population Pyknosed Nuclei (%),Population Apoptotic (%)
CN1CC[C@@]23CCCC[C@@H]2[C@@H]1Cc1ccc(O)cc13.O=C(O)C(O)C(O)C(=O)O,4.07% and 2.37%,87.05% and 78.04%,0%,3.59% and 4.18%,11.36% and 7.6%,97.89% and 83.33%,100%,8.89% and 19.58%,
CCn1c(-c2nonc2N)nc2c(C#CC(C)(C)O)ncc(OCC3CCCNC3)c21 (centres undefined),1.43% and 3.95%,81.46% and 51.41%,0.32% and 0.56%,3.89% and 2.2%,59.34% and 63.74%,83.33% and 75.95%,99.68% and 99.44%,17.12% and 44.63%,16.67% and 24.05%

# Same assay, conditions: human, 48 h, 10 µM, compound concentration 10 uM
Compound,Population Fragmented Nuclei (%),Population Healthy Nuclei (%),Population Hoechst High Intensity Objects (%),Population Membrane Permeable-Phenotype (%),Population Mitochondria Different-Phenotype (%),Population Mitotic Cells (%),Population Normal (%),Population Pyknosed Nuclei (%),Population Apoptotic (%),Population Tubulin-Different-Phenotype (%)
CN1CC[C@@]23CCCC[C@@H]2[C@@H]1Cc1ccc(O)cc13.O=C(O)C(O)C(O)C(=O)O,2.47% and 1.7%,87.64% and 68.94%,0%,5.64% and 3.09%,15.29% and 22.84%,95.19% and 81.16%,100%,9.89% and 29.36%,,
CCn1c(-c2nonc2N)nc2c(C#CC(C)(C)O)ncc(OCC3CCCNC3)c21 (centres undefined),1.19% and 2.01%,56.75% and 26.17%,1.18% and 0%,2.8% and 0%,97.2% and 92.31%,26.42% and 28.04%,98.82% and 100%,42.06% and 71.81%,73.58% and 71.96%,70.63% and 92.31%

# Same assay, conditions: human, 48 h, 10 µM, compound concentration 10 uM
row,Compound,Total Cell Count
1,CCn1c(-c2nonc2N)nc2c(C#CC(C)(C)O)ncc(OCC3CCCNC3)c21 (centres undefined),255 and 149
